Test results reported in ChEMBL document CHEMBL1122083, “Isoxazolidine-3,5-diones as lens aldose reductase inhibitors” (J Med Chem, 1982).

Legend:
[1] = target: Aldo-keto reductase family 1 member B1 (Rattus norvegicus) (UniProt P07943); experiment: Inhibition of rat lens aldose reductase at 50 uM
In short: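 Enzyme partially purified from rat lenses. Each compound was tested at a single concentration of 50 μM, and percent inhibition was determined by the Hayman and Kinoshita method.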

[2] = pKa value for the compound was determined; assay type: physicochemical

Structure (SMILES)	inhibition [1] [%]	pKa [2]
O=C1NOC(=O)C1c1ccccc1C(F)(F)F (configuration not stated)	80	
O=C1NOC(=O)C12Cc1cccc3cccc(c13)C2	5.1	
O=C(O)CN1C(=O)c2cccc3cccc(c23)C1=O	87	
O=C1NOC(=O)C1c1cccnc1 (configuration not stated)	37	
O=C1NOC(=O)C1CC[S+]([O-])c1ccccc1 (configuration not stated)	19	
CC(=O)Nc1ccc(C2(C)C(=O)NOC2=O)cc1 (configuration not stated)	16	
COc1ccccc1C1C(=O)NOC1=O (configuration not stated)	0	
O=C1NC(=O)[C@@]2(CCOc3ccc(F)cc32)N1 [SORBINIL]		7.85
O=C1NOC(=O)C1CCOc1ccccc1 (configuration not stated)	35	
O=C1NOC(=O)C1CCS(=O)(=O)c1ccccc1 (configuration not stated)	32	
COc1cccc(C2C(=O)NOC2=O)c1 (configuration not stated)	75	
O=C1NOC(=O)C1c1ccccn1 (configuration not stated)	6.5	
